{
  "source": "PubChem BioAssay",
  "note": "Activity calls are given as the source filed them.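 How the source made its calls: active means growth inhibition above 25% in both replicates, a cutoff set 3 SD above the mean; inconclusive means above 25% in only one replicate; inactive means the rest.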",
  "data": [
    {"assay": "OD615 S. cerevisiae growth inhibition, permissive medium, pilot counter-assay, permissive growth control for S. cerevisiae lifespan shortening project (AID 705)", "conditions": "OD615, 24 h, at 10 µM, hits give high values", "method_in_brief": "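System: S. cerevisiae with engineered DeaD lifespan system. Medium: SC raffinose/galactose permissive medium. Doses: single compound dose of 10 µM, 0.25% DMSO final. Schedule: 24 h exposure, 30 °C. Measured by: OD615 turbidity read. Read-out: growth inhibition.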", "values": [
      {"compound": "COc1ccc(S(=O)(=O)Cc2ccc(C(=O)N3CCCC3)o2)cc1", "growth inhibition": "5.75% (inactive)"},
      {"compound": "CC(C)n1c(CCCO)nc2ccccc21", "growth inhibition": "-11.3% (inactive)"},
      {"compound": "Cn1c(SCc2nc3ccccc3[nH]2)nnc1-c1cccnc1", "growth inhibition": "3.69% (inactive)"},
      {"compound": "O=C(NC1CCCCC1)C1CCN(S(=O)(=O)c2cccc3cccnc23)CC1", "growth inhibition": "4.71% (inactive)"},
      {"compound": "Cc1cc(OCc2ccc(F)cc2)nc(-c2ccccc2O)n1", "growth inhibition": "-0.25% (inactive)"},
      {"compound": "CCC(=O)N=c1sc2cc(F)cc(F)c2n1C", "growth inhibition": "-6.05% (inactive)"},
      {"compound": "CCOc1ccc(C2CC(=O)NC(SC)=C2C#N)cc1", "note": "(stereo not drawn)", "growth inhibition": "-15.8% (inactive)"},
      {"compound": "COc1cc(OC)cc(-c2cc3nc(C)c(CCC(=O)O)c(C)n3n2)c1", "growth inhibition": "0.5% (inactive)"},
      {"compound": "COc1ccc(C2C=C(c3ccc(C)c(C)c3)Nc3ncnn32)c(OC)c1OC", "note": "(stereo not drawn)", "growth inhibition": "-5.12% (inactive)"},
      {"compound": "CC(CCc1ccccc1)NC(=O)CSc1nnnn1C", "note": "(stereo not drawn)", "growth inhibition": "-6.04% (inactive)"},
      {"compound": "CCN(CCNC(=O)C1CCN(c2nnc(-n3cccc3)s2)CC1)c1ccccc1", "growth inhibition": "-4.1% (inactive)"},
      {"compound": "O=C(c1cnn2ccccc12)N(Cc1ccco1)C1CCCC1", "growth inhibition": "-12% (inactive)"},
      {"compound": "CC(=O)Nc1nnc(C)s1", "growth inhibition": "-17% (inactive)"},
      {"compound": "CCOCCCNC(=O)c1cccs1", "growth inhibition": "-5.41% (inactive)"},
      {"compound": "CCc1nnc(NC(=O)CSc2nnc(Cc3cccn3C)n2C)s1", "growth inhibition": "5.43% (inactive)"},
      {"compound": "NC(=O)CSc1nnc(Cn2c(=O)sc3ccccc32)n1-c1ccccc1", "growth inhibition": "-6.81% (inactive)"},
      {"compound": "CCSc1nnc(NC(=O)C(C)C)s1", "growth inhibition": "3.02% (inactive)"},
      {"compound": "Cc1ccc2oc3c(c(=O)c2c1)C(c1cccc(Cl)c1)N(CCCN1CCOCC1)C3=O", "note": "(stereo not drawn)", "growth inhibition": "-0.165% (inactive)"}
    ]}
  ]
}
